Test [1] is filed under the species Homo sapiens. The test is described as follows: Selectivity ratio of EC50 for human OX2 receptor to EC50 for human OX1 receptor.
Test [2] has as its target T1, Orexin receptor type 2 (Homo sapiens, UniProt O43614).
T1 sequence (O43614 whole entry): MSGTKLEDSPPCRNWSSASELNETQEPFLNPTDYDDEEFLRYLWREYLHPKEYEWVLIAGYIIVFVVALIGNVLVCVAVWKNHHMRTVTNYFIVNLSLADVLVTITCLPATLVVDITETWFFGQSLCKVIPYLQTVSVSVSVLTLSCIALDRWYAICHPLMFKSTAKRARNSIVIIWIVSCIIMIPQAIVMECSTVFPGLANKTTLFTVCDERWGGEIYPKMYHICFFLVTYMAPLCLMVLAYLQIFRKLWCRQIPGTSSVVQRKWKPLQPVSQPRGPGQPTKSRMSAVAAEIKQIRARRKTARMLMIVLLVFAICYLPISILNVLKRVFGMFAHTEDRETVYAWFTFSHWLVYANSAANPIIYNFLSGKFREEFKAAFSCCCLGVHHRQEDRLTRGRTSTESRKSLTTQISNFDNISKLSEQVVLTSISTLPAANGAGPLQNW
Description: Agonist activity at human OX2 receptor overexpressed in CHO-RD-HGA16 cells assessed as calcium mobilization after 15 mins by fluorescence assay. Type of test: functional, cell-based. A general note: A change in cytosolic calcium serves as a functional read-out for many receptors and channels.

For test [3], the target named is T2, Orexin/Hypocretin receptor type 1 (Homo sapiens, UniProt O43613).
T2 sequence (O43613 whole entry): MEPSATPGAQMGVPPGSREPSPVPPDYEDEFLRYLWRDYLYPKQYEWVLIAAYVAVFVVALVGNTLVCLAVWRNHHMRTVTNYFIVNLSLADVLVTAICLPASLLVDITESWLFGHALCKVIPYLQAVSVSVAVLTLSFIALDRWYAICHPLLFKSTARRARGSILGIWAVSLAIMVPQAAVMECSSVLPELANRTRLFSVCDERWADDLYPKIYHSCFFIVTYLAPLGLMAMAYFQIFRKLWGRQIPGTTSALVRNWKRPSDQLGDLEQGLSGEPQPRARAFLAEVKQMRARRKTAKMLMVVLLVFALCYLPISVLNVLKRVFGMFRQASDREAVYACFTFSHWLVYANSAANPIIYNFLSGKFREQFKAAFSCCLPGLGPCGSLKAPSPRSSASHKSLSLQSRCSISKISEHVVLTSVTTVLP
The test is described as follows: Agonist activity at human OX1 receptor overexpressed in CHO-RD-HGA16 cells assessed as calcium mobilization after 15 mins by fluorescence assay. Type of test: functional, cell-based. In a few lines: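 EC50 from 8-point half-log concentration-response curves. Values are means of at least three independent experiments in duplicate, with SEM, or means of two independent duplicate experiments.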

pEC50: −log10 of the molar value. Where a SMILES comes first, the peptide text is derived from it.

Consider `CC[C@H](C)[C@H](NC(=O)CNC(=O)[C@H](C)NC(=O)[C@H](C)NC(=O)[C@H](Cc1cnc[nH]1)NC(=O)[C@H](CC(N)=O)NC(=O)CNC(=O)[C@H](C)NC(=O)CNC(=O)[C@H](Cc1cnc[nH]1)NC(=O)[C@H](CC(C)C)NC(=O)[C@H](CC(C)C)NC(=O)[C@H](CCC(=O)O)NC(=O)[C@H](C)N)C(=O)N[C@@H](CC(C)C)C(=O)N[C@H](C(=O)N[C@@H](CC(C)C)C(N)=O)[C@@H](C)O` (H-AELLHGAGNHAAGILTL-NH2), for which, in test [1], the Ratio EC50 worked out at 2.5. Moreover, the values for the pEC50 in test [2] and in test [3] were 5.32 and 5.72, respectively.
Turning to `CC[C@H](C)[C@H](NC(=O)CNC(=O)[C@H](C)NC(=O)[C@H](C)NC(=O)[C@H](Cc1cnc[nH]1)NC(=O)[C@H](CC(N)=O)NC(=O)CNC(=O)[C@H](C)NC(=O)CNC(=O)[C@H](C)NC(=O)[C@H](CC(C)C)NC(=O)[C@H](CC(C)C)NC(=O)[C@H](CCC(=O)O)NC(=O)[C@@H](N)Cc1ccc(O)cc1)C(=O)N[C@@H](CC(C)C)C(=O)N[C@H](C(=O)N[C@@H](CC(C)C)C(N)=O)[C@@H](C)O` (H-YELLAGAGNHAAGILTL-NH2), in test [1], the Ratio EC50 was found to be 3.9. Moreover, the values for the pEC50 in test [2] and in test [3] were 5.72 and 6.31, respectively.
As to `CC[C@H](C)[C@H](NC(=O)CNC(=O)[C@H](C)NC(=O)[C@H](C)NC(=O)[C@H](C)NC(=O)[C@H](CC(N)=O)NC(=O)CNC(=O)[C@H](C)NC(=O)CNC(=O)[C@H](Cc1cnc[nH]1)NC(=O)[C@H](CC(C)C)NC(=O)[C@H](CC(C)C)NC(=O)[C@H](CCC(=O)O)NC(=O)[C@@H](N)Cc1ccc(O)cc1)C(=O)N[C@@H](CC(C)C)C(=O)N[C@H](C(=O)N[C@@H](CC(C)C)C(N)=O)[C@@H](C)O` (H-YELLHGAGNAAAGILTL-NH2), the Ratio EC50 in test [1] was found to be 0.5. The figures for the negative logarithm of the EC50 (pEC50) in test [2] and in test [3] were 5.80 and 5.51, respectively.
The matching figures for `CC[C@H](C)[C@H](NC(=O)CNC(=O)[C@H](C)NC(=O)[C@H](C)NC(=O)[C@H](Cc1cnc[nH]1)NC(=O)[C@H](CC(N)=O)NC(=O)CNC(=O)[C@H](CO)NC(=O)[C@H](C)NC(=O)[C@H](CCC(N)=O)NC(=O)[C@H](CC(C)C)NC(=O)[C@H](CC(C)C)NC(=O)[C@H](CCCNC(=N)N)NC(=O)[C@H](CCC(N)=O)NC(=O)[C@H](CC(C)C)NC(=O)[C@@H](N)CCCNC(=N)N)C(=O)N[C@@H](CC(C)C)C(=O)N[C@H](C(=O)N[C@@H](CCSC)C(N)=O)[C@@H](C)O` (H-RLQRLLQASGNHAAGILTM-NH2): 0.7, 7.00 and 6.84.
The matching figures for `CC[C@H](C)[C@H](NC(=O)CNC(=O)[C@H](C)NC(=O)[C@H](C)NC(=O)[C@H](Cc1cnc[nH]1)NC(=O)[C@H](CC(N)=O)NC(=O)CNC(=O)[C@H](C)NC(=O)[C@H](C)NC(=O)[C@H](Cc1cnc[nH]1)NC(=O)[C@H](CC(C)C)NC(=O)[C@H](CC(C)C)NC(=O)[C@H](CCC(=O)O)NC(=O)[C@@H](N)Cc1ccc(O)cc1)C(=O)N[C@@H](CC(C)C)C(=O)N[C@H](C(=O)N[C@@H](CC(C)C)C(N)=O)[C@@H](C)O` (H-YELLHAAGNHAAGILTL-NH2): 3.4, 5.84 and 6.37.
For the compound `CC[C@H](C)[C@H](NC(=O)CNC(=O)[C@H](C)NC(=O)[C@H](C)NC(=O)[C@H](Cc1cnc[nH]1)NC(=O)[C@H](CC(N)=O)NC(=O)CNC(=O)[C@H](C)NC(=O)CNC(=O)[C@H](Cc1cnc[nH]1)NC(=O)[C@H](CC(C)C)NC(=O)[C@H](CC(C)C)NC(=O)[C@H](CCC(=O)O)NC(=O)[C@@H]1CCCN1)C(=O)N[C@@H](CC(C)C)C(=O)N[C@H](C(=O)N[C@@H](CC(C)C)C(N)=O)[C@@H](C)O` (H-PELLHGAGNHAAGILTL-NH2), the Ratio EC50 in test [1] came to 2.4. For the same compound, the negative logarithm of the EC50 (pEC50) (commonly −log10 of the EC50, conventionally taken in molar units) in test [2] is 5.49; in test [3], 5.86.
For `CC[C@H](C)[C@H](NC(=O)CNC(=O)[C@H](C)NC(=O)[C@H](C)NC(=O)[C@H](Cc1cnc[nH]1)NC(=O)[C@H](CC(N)=O)NC(=O)CNC(=O)[C@H](C)NC(=O)CNC(=O)[C@H](Cc1cnc[nH]1)NC(=O)[C@H](CC(C)C)NC(=O)[C@H](C)NC(=O)[C@H](CCC(=O)O)NC(=O)[C@@H](N)Cc1ccc(O)cc1)C(=O)N[C@@H](CC(C)C)C(=O)N[C@H](C(=O)N[C@@H](CC(C)C)C(N)=O)[C@@H](C)O` (H-YEALHGAGNHAAGILTL-NH2) the same measures were 8.9, 5.72 and 6.67.
The matching figures for `CC[C@H](C)[C@H](NC(=O)CNC(=O)[C@H](C)NC(=O)[C@H](C)NC(=O)[C@H](Cc1cnc[nH]1)NC(=O)[C@H](CC(N)=O)NC(=O)CNC(=O)[C@H](C)NC(=O)CNC(=O)[C@H](Cc1cnc[nH]1)NC(=O)[C@@H]1CCCN1C(=O)[C@H](CC(C)C)NC(=O)[C@H](CCC(=O)O)NC(=O)[C@@H](N)Cc1ccc(O)cc1)C(=O)N[C@@H](CC(C)C)C(=O)N[C@H](C(=O)N[C@@H](CC(C)C)C(N)=O)[C@@H](C)O` (H-YELPHGAGNHAAGILTL-NH2): 1.4, 5.79 and 5.95.
For `CC[C@H](C)[C@H](NC(=O)CNC(=O)[C@H](C)NC(=O)[C@H](C)NC(=O)[C@H](Cc1cnc[nH]1)NC(=O)[C@H](CC(N)=O)NC(=O)CNC(=O)[C@H](C)NC(=O)CNC(=O)[C@H](Cc1cnc[nH]1)NC(=O)[C@H](C)NC(=O)[C@H](CC(C)C)NC(=O)[C@H](CCC(=O)O)NC(=O)[C@@H](N)Cc1ccc(O)cc1)C(=O)N[C@@H](CC(C)C)C(=O)N[C@H](C(=O)N[C@@H](CC(C)C)C(N)=O)[C@@H](C)O` (H-YELAHGAGNHAAGILTL-NH2) the same measures were 2.4, 5.11 and 5.49.
As for `CC[C@H](C)[C@H](NC(=O)CNC(=O)[C@H](C)NC(=O)[C@H](C)NC(=O)[C@H](Cc1cnc[nH]1)NC(=O)[C@H](CC(N)=O)NC(=O)CNC(=O)[C@H](C)NC(=O)CNC(=O)[C@H](Cc1cnc[nH]1)NC(=O)[C@H](CC(C)C)NC(=O)[C@H](CC(C)C)NC(=O)[C@@H](CCC(=O)O)NC(=O)[C@@H](N)Cc1ccc(O)cc1)C(=O)N[C@@H](CC(C)C)C(=O)N[C@H](C(=O)N[C@@H](CC(C)C)C(N)=O)[C@@H](C)O`, the Ratio EC50 in test [1] came to 2.9. Further, the negative-log EC50 (pEC50) is 5.67 in test [2] and 6.13 in test [3].
As to `CC[C@H](C)[C@H](NC(=O)CNC(=O)[C@H](C)NC(=O)[C@H](C)NC(=O)[C@H](Cc1cnc[nH]1)NC(=O)[C@H](C)NC(=O)CNC(=O)[C@H](C)NC(=O)CNC(=O)[C@H](Cc1cnc[nH]1)NC(=O)[C@H](CC(C)C)NC(=O)[C@H](CC(C)C)NC(=O)[C@H](CCC(=O)O)NC(=O)[C@@H](N)Cc1ccc(O)cc1)C(=O)N[C@@H](CC(C)C)C(=O)N[C@H](C(=O)N[C@@H](CC(C)C)C(N)=O)[C@@H](C)O` (H-YELLHGAGAHAAGILTL-NH2), the Ratio EC50 in test [1] came out at 0.8. In addition, the pEC50 in test [2] is 5.63; in test [3], 5.51.
For `CC[C@H](C)[C@H](NC(=O)CNC(=O)[C@H](C)NC(=O)[C@H](C)NC(=O)[C@H](Cc1cnc[nH]1)NC(=O)[C@H](CC(N)=O)NC(=O)CNC(=O)[C@H](C)NC(=O)CNC(=O)[C@H](Cc1cnc[nH]1)NC(=O)[C@H](CC(C)C)NC(=O)[C@@H]1CCCN1C(=O)[C@H](CCC(=O)O)NC(=O)[C@@H](N)Cc1ccc(O)cc1)C(=O)N[C@@H](CC(C)C)C(=O)N[C@H](C(=O)N[C@@H](CC(C)C)C(N)=O)[C@@H](C)O` (H-YEPLHGAGNHAAGILTL-NH2) the same measures were 1.2, 6.00 and 6.06.
The matching figures for `CC[C@H](C)[C@H](NC(=O)CNC(=O)[C@H](C)NC(=O)[C@H](C)NC(=O)[C@H](Cc1cnc[nH]1)NC(=O)[C@H](CC(N)=O)NC(=O)CNC(=O)[C@H](C)NC(=O)[C@@H]1CCCN1C(=O)[C@H](Cc1cnc[nH]1)NC(=O)[C@H](CC(C)C)NC(=O)[C@H](CC(C)C)NC(=O)[C@H](CCC(=O)O)NC(=O)[C@@H](N)Cc1ccc(O)cc1)C(=O)N[C@@H](CC(C)C)C(=O)N[C@H](C(=O)N[C@@H](CC(C)C)C(N)=O)[C@@H](C)O` (H-YELLHPAGNHAAGILTL-NH2): 0.9, 5.66 and 5.61.
`CC[C@H](C)[C@H](NC(=O)CNC(=O)[C@H](C)NC(=O)[C@H](C)NC(=O)[C@H](Cc1cnc[nH]1)NC(=O)[C@H](CC(N)=O)NC(=O)CNC(=O)[C@H](C)NC(=O)CNC(=O)[C@H](Cc1cnc[nH]1)NC(=O)[C@H](CC(C)C)NC(=O)[C@H](CC(C)C)NC(=O)[C@H](C)NC(=O)[C@@H](N)Cc1ccc(O)cc1)C(=O)N[C@@H](CC(C)C)C(=O)N[C@H](C(=O)N[C@@H](CC(C)C)C(N)=O)[C@@H](C)O` (H-YALLHGAGNHAAGILTL-NH2): the Ratio EC50 in test [1] came to 5.6. Besides, the pEC50 in test [2] was 6.36; in test [3], 7.10.

(Values after ChEMBL document CHEMBL3102805, “Truncated Orexin Peptides: Structure-Activity Relationship Studies” (ACS Med Chem Lett, 2013).)
